# Measured values: ChEMBL document CHEMBL1255544, “Synthesis and evaluation of novel chloropyrrole molecules designed by molecular hybridization of common pharmacophores as potential antimicrobial agents” (2010)
# Activity calls are given as the source filed them. The rule behind the calls is not given here.
# Key:
# Candida albicans [1] = assay: Antimicrobial activity against Candida albicans after 48 hrs by broth dilution method; assay type: functional
# In short: (§1)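 MIC by broth dilution: the lowest concentration (highest dilution) that arrested bacterial or fungal growth. Strains were E. coli ATCC-25922, S. aureus ATCC-25923, P. aeruginosa ATCC-27853 and C. albicans.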
# Escherichia coli [2] = assay: Antimicrobial activity against Escherichia coli ATCC […] after 24 hrs by disk diffusion method; assay type: functional
# In short: (§2)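 Zone of inhibition by disc diffusion against E. coli ATCC-25922, S. aureus ATCC-25923, P. aeruginosa ATCC-27853 and recultured Klebsiella pneumoniae.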
# Staphylococcus aureus [3] = assay: Antimicrobial activity against Staphylococcus aureus ATCC 25923 after 24 hrs by disk diffusion method; assay type: functional; in short: as §2
# Pseudomonas aeruginosa [4] = assay: Antimicrobial activity against Pseudomonas aeruginosa ATCC 27853 at 100 ug/ml after 24 hrs by broth dilution method; assay type: functional, organism-based
# Staphylococcus aureus [5] = assay: Antimicrobial activity against Staphylococcus aureus ATCC 25923 after 24 hrs by broth dilution method; assay type: functional; details: ATCC 25923, 24 h; in short: as §1
# Escherichia coli [6] = assay: Antimicrobial activity against Escherichia coli ATCC […] after 24 hrs by broth dilution method; assay type: functional; in short: as §1
# Candida albicans [7] = assay: Antimicrobial activity against Candida albicans after 48 hrs by agar dilution method; assay type: functional
# In short: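 Candida albicans tested by agar dilution, with compounds in DMSO.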
# Klebsiella pneumoniae [8] = assay: Antimicrobial activity against Klebsiella pneumoniae at 100 ug/ml after 24 hrs by broth dilution method; assay type: functional, organism-based
# Pseudomonas aeruginosa [9] = assay: Antimicrobial activity against Pseudomonas aeruginosa ATCC 27853 after 24 hrs by broth dilution method; assay type: functional; details: ATCC 27853, 24 h; in short: as §1
# Klebsiella pneumoniae [10] = assay: Antimicrobial activity against Klebsiella pneumoniae after 24 hrs by broth dilution method
# Klebsiella pneumoniae [11] = assay: Antimicrobial activity against Klebsiella pneumoniae after 24 hrs by disk diffusion method; assay type: functional; in short: as §2
# Pseudomonas aeruginosa [12] = assay: Antimicrobial activity against Pseudomonas aeruginosa ATCC 27853 after 24 hrs by disk diffusion method; assay type: functional; in short: as §2
Structure (SMILES),MIC (Candida albicans [1]) [µg/mL],MIC (Staphylococcus aureus [5]) [µg/mL],MIC (Escherichia coli [6]) [µg/mL],MIC (Pseudomonas aeruginosa [9]) [µg/mL],diameter of the inhibition zone (DIZ) (Escherichia coli [2]) [mm],diameter of the inhibition zone (DIZ) (Staphylococcus aureus [3]) [mm],Activity (Pseudomonas aeruginosa [4]),diameter of the inhibition zone (DIZ) (Candida albicans [7]) [mm],Activity (Klebsiella pneumoniae [8]),"Zone of inhibition (Escherichia coli [2]; Escherichia coli, ATCC 2522, 24 h) [mm]",MIC (Klebsiella pneumoniae [10]) [µg/mL],"diameter of the inhibition zone (DIZ) (Staphylococcus aureus [3]; Staphylococcus aureus, ATCC 25923, 24 h) [mm]","Zone of inhibition (Klebsiella pneumoniae [11]; Klebsiella pneumoniae, 24 h) [mm]",diameter of the inhibition zone (DIZ) (Pseudomonas aeruginosa [12]) [mm],diameter of the inhibition zone (DIZ) (Klebsiella pneumoniae [11]) [mm]
O=C(/C=C/c1ccco1)c1ccc(Cl)[nH]1,100,25,12.5,,16,15,inactive,10,inactive,,,,,,
O=C(O)c1cn(C2CC2)c2cc(N3CCNCC3)c(F)cc2c1=O [CIPROFLOXACIN],,1.56,1.06,3.12,,,,,,25,1.56,20,26,,
COc1ccc(/C=C/C(=O)c2ccc(Cl)[nH]2)cc1,100,25,50,,10,17,inactive,14,inactive,,,,,,
COc1ccc(/C=C/C(=O)c2ccc(Cl)[nH]2)cc1OC,100,25,25,,13,13,inactive,14,inactive,,,,,,

# Now from value to molecule, other results behind:
MIC (Candida albicans [1]) [µg/mL],MIC (Staphylococcus aureus [5]) [µg/mL],MIC (Escherichia coli [6]) [µg/mL],MIC (Pseudomonas aeruginosa [9]) [µg/mL],Structure (SMILES),diameter of the inhibition zone (DIZ) (Escherichia coli [2]) [mm],diameter of the inhibition zone (DIZ) (Staphylococcus aureus [3]) [mm],Activity (Pseudomonas aeruginosa [4]),diameter of the inhibition zone (DIZ) (Candida albicans [7]) [mm],Activity (Klebsiella pneumoniae [8]),"Zone of inhibition (Escherichia coli [2]; Escherichia coli, ATCC 2522, 24 h) [mm]",MIC (Klebsiella pneumoniae [10]) [µg/mL],"diameter of the inhibition zone (DIZ) (Staphylococcus aureus [3]; Staphylococcus aureus, ATCC 25923, 24 h) [mm]","Zone of inhibition (Klebsiella pneumoniae [11]; Klebsiella pneumoniae, 24 h) [mm]",diameter of the inhibition zone (DIZ) (Pseudomonas aeruginosa [12]) [mm],diameter of the inhibition zone (DIZ) (Klebsiella pneumoniae [11]) [mm]
12.5,1.56,3.12,25,O=C(N/N=C/c1ccco1)c1cc(Cl)c(Cl)[nH]1,24,26,,23,,,,,,24,20
50,3.12,6.25,25,COc1ccc(/C=C/C(=O)c2cc(Cl)c(Cl)[nH]2)cc1OC,15,24,,18,,,,,,17,18
12.5,3.12,12.5,50,O=C(N/N=C/c1ccccc1)c1cc(Cl)c(Cl)[nH]1,11,16,,23,,,,,,18,17
